# B1: PankoMab: anti-MUC1 antibody (Glycotope, Germany), established using desialylated MUC1 as the immunogen (antibody, chains of the INN, looked up, V domains shown)
# VH: EVQLVESGGGLVQPGGSMRLSCVASGFPFSNYWMNWVRQAPGKGLEWVGEIRLKSNNYTTHYAESVKGRFTISRDDSKNSLYLQMNSLKTEDTAVYYCTRHYYFDYWGQGTLVTVSS
# VL: DIVMTQSPLSNPVTPGEPASISCRSSKSLLHSNGITYFFWYLQKPGQSPQLLIYQMSNLASGVPDRFSGSGSGTDFTLRISRVEAEDVGVYYCAQNLELPPTFGQGTKVEIK
# Tests used:
# [1] = tested on: 184A1 mammary epithelial cells; experiment: Flow cytometry binding to 184A1; assay type: cell-based, human
# In short: (§1)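 Cells were grown 48 h, trypsinized and washed in PBS with 10% FBS. 1.0 × 10^6 cells in 200 μL antibody solution, 2 h on ice. FITC-labelled anti-mouse IgG 1 h on ice, then three washes and resuspension in PBS/10% FBS. Analysed by flow cytometry; histograms overlaid on isotype control antibody.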
# [2] = tested on: H292 mucoepidermoid carcinoma cells; experiment: Flow cytometry binding to H292; assay type: cell-based, human
# In short: as §1
# [3] = tested on: T-47D breast cancer cells; experiment: Flow cytometry binding to T-47D; assay type: cell-based, human
# In short: as §1
# [4] = tested on: Calu-3 lung adenocarcinoma cells; experiment: Flow cytometry binding to Calu-3; assay type: cell-based, human
# In short: as §1
# [5] = tested on: MUC1 glycopeptides PDT*R-Tn-20-, 40-, 60-, 100-mer and PDT*R-STn-20-, 40-, 60-, 100-mer; assay type: binding; details: ELISA signals with 20-, 60- and 100-mer glycopeptides
# In short: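 Streptavidin (10 μg/mL in 50 mM Tris–HCl, pH 7.5) coated overnight at 4 °C; blocked 2 h at RT. Biotinylated Tn- or STn-glycopeptides (20-, 40-, 60-, 100-mer) captured overnight at 4 °C. Antibody overnight at 4 °C, HRP-anti-mouse IgG 2 h at RT. TMB 30 min, H2SO4 stop, A450. Antibody concentration set separately for each antibody.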
# [6] = tested on: A549 lung adenocarcinoma epithelial cells; experiment: Flow cytometry binding to A549; assay type: cell-based, human
# In short: as §1
molecule,measurement,setting,value
B1,Binding to 184A1 (in words),[1],hardly bound
same,Binding to H292 (in words),[2],hardly bound
same,Binding to T-47D (in words),[3],bound only to T-47D
same,Binding to Calu-3 (in words),[4],hardly bound
same,Tandem-repeat dependence of binding,[5],tandem-repeat-dependent manner
same,Binding to A549 (in words),[6],hardly bound

# Source: article PMC6044872 (ACS Omega, 2017)
